# Laboratory results published in ChEMBL document CHEMBL1126142, “Potential antitumor agents. 64. Synthesis and antitumor evaluation of dibenzo[1,4]dioxin-1-carboxamides: a new class of weakly binding DNA-intercalating agents” (J Med Chem, 1992).
# Activity calls are given as the source filed them. The rule behind the calls is not given here.
# Assays:
# [1] = Cytotoxicity measured on wild-type P388 murine leukemia cells; type: functional, cell-based; settings: Mus musculus
# Outline: (§1)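 A 96-well plate growth-inhibition assay in culture was run with full dose-response curves. IC50 was the drug concentration (μM) reducing cell growth to 50% of untreated controls. Values are means of three determinations. The P388/AMSA subline carries a structurally altered topoisomerase II.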
# [2] = system: P388; test: In vivo percentage increase in lifespan with compound after treating wild-type P388 murine leukemia cells with optimal dose; Not active; type: functional, organism-based; settings: Mus musculus
# [3] = system: Nucleic Acid; test: Binding constant to poly[d(A-T)] by displacement of ethidium bromide; type: nucleic-acid assay
# [4] = Lipophilicity (Rm); type: physicochemical; settings: AMSA internal standard
# Outline: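 Relative lipophilicity (Rm) was determined chromatographically using 4'-(9-acridinylamino)methanesulfonanilide (AMSA) as internal standard.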
# [5] = In vivo the optimal dose administered intraperitoneally to wild-type P388 murine leukemia cells; type: functional, Mus musculus
# Outline: (§2)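 Mice received 10^6 tumor cells intraperitoneally. After 24 h, drug was given ip as a solution in 0.1 mL 30% v/v EtOH/water on days 1, 5 and 9. The optimal dose is expressed as mg/kg per day. Groups were 6 mice, with tests in duplicate.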
# [6] = In vivo optimal dose administered intraperitoneally to wild-type P388 murine leukemia cells; type: functional, Mus musculus; outline: as §2
# [7] = In vivo percentage increase in lifespan with compound after treating wild-type P388 murine leukemia cells with optimal dose; type: functional, Mus musculus
# Outline: (§3)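 Mice bearing wild-type P388 leukemia, 10^6 cells inoculated intraperitoneally; drug given ip in 0.1 mL 30% v/v EtOH/water on days 1, 5 and 9, starting 24 h after inoculation. ILS = percentage increase in lifespan of treated over untreated tumor-bearing mice at the optimal dose (mg/kg per day); >20% counted significant. Groups of 6 mice, tests in duplicate.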
# [8] = system: P388; test: Inhibitory activity against mutant murine leukemia cell line P388/AMSA; type: functional, cell-based; settings: Mus musculus; outline: as §1
# [9] = Percentage increase in lifespan with compound after treating wild-type P388 murine leukemia cells with optimal dose; type: functional, Mus musculus; outline: as §3
# [10] = system: P388; test: Inhibitory activity against P388 murine leukemia cell which is topoisomerase II enzyme and resistant to classical topo II Inhibitors; type: functional, cell-based; settings: Mus musculus; outline: as §1
Log K [3],Rm [4],IC50 [10] [nM],SMILES,IC50 [1] [nM],ILS [2],OD [5] [mg/kg],OD [6] [mg/kg],ILS [7] [%],IC50 [8] [nM],ILS [9] [%]
5.18,-0.19,–,COc1cccc2c1Oc1cccc(C(=O)NCCN(C)C)c1O2,1600,inactive,100,–,–,–,–
4.84,0.11,–,CN(C)CCNC(=O)c1ccc2c(c1)Oc1ccccc1O2,5800,inactive,150,–,–,–,–
5.11,0.2,–,Cc1ccc2c(c1)Oc1cccc(C(=O)NCCN(C)C)c1O2,3300,inactive,45,–,–,–,–
5.15,0.21,–,CN(C)CCNC(=O)c1cccc2c1Oc1cccc(Cl)c1O2,1300,inactive,100,–,–,–,–
6.81,-1.21,–,CN(C)CCNC(=O)c1ccc2c(c1)Oc1ccc(C(=O)NCCN(C)C)cc1O2,> 10000,inactive,225,–,–,–,–
4.9,0.13,–,CN(C)CCCCNC(=O)c1cccc2c1Oc1ccccc1O2,> 20000,inactive,–,150,–,–,–
4.73,-0.49,–,CN(C)CCNC(=O)c1cccc2c1Oc1cccnc1O2,8000,inactive,100,–,–,–,–
5.26,0.14,–,Cc1cccc2c1Oc1cccc(C(=O)NCCN(C)C)c1O2,2100,inactive,45,–,–,–,–
–,0.25,830,CN(C)CCNC(=O)c1cccc2c1Oc1cc(Cl)c(Cl)cc1O2,5130,inactive,150,–,–,–,–
5.37,-0.16,–,CN(C)CCNC(=O)c1cc([N+](=O)[O-])cc2c1Oc1ccccc1O2,1700,inactive,225,–,–,–,–
4.48,-0.68,–,CN(C)CCNC(=O)c1cccc2c1Oc1c(cccc1C(=O)NCCN(C)C)O2,720,inactive,100,–,–,–,–
5.11,-0.28,–,CN(C)CCNC(=O)c1cccc2c1Oc1c(cccc1[N+](=O)[O-])O2,32,inactive,20,–,–,450,–
5.34,0.18,–,CN(C)CCNC(=O)c1cccc2c1Oc1ccc(Br)cc1O2,1900,inactive,100,–,–,–,–
5.35,0.18,–,CN(C)CCNC(=O)c1cccc2c1Oc1cc(Br)ccc1O2,3000,inactive,150,–,–,–,–
5.06,-0.2,–,CN(C)CCNC(=O)c1cccc2c1Oc1cccc([N+](=O)[O-])c1O2,2500,inactive,150,–,–,–,–
–,-0.38,930,CN(C)CCNC(=O)c1cccc2c1Oc1ncccc1O2,830,inactive,65,–,–,–,–
5.11,0.1,–,CN(C)CCNC(=O)c1cccc2c1Oc1ccc(Cl)cc1O2,1600,inactive,100,–,–,–,–

SMILES,Log K [3],Rm [4],IC50 [10] [nM],IC50 [1] [nM],ILS [2],OD [5] [mg/kg],OD [6] [mg/kg],ILS [7] [%],IC50 [8] [nM],ILS [9] [%]
CN(C)CCNC(=O)c1cccc2c1Oc1ccccc1O2,5.05,0.01,–,3000,–,–,150,76,1800,–
CN(C)CCNC(=O)c1cccc2c1Oc1c(Br)cccc1O2,5.23,-0.01,–,210,–,100,–,–,730,154
CN(C)CCNC(=O)c1cccc2c1Oc1cc([N+](=O)[O-])ccc1O2,5.64,-0.14,–,3700,–,150,–,–,–,96
CN(C)CCNC(=O)c1cccc2c1Oc1ccc([N+](=O)[O-])cc1O2,5.64,-0.14,–,6000,–,150,–,–,–,96
Cc1cccc2c1Oc1c(cccc1C(=O)NCCN(C)C)O2,5.28,0.09,–,250,–,100,–,–,7700,144
CN(C)CCNC(=O)c1cccc2c1Oc1c(Cl)cccc1O2,5.48,-0.01,–,230,–,100,–,–,2600,106
COc1cccc2c1Oc1c(cccc1C(=O)NCCN(C)C)O2,5.55,-0.02,–,380,–,45,–,–,520,45
